Legend:
[1] = Partition coefficient (logP) of the compound; type: physicochemical; details: octanol/water
[2] = t1/2 in dog; type: ADME, organism-based, Canis lupus familiaris; details: in vivo
Outline: (§1)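 Dog pharmacokinetics after oral dosing at 1 mg/kg, or at 0.7 or 0.5 mg/kg where footnoted. Cmax (µM) and oral half-life (h) from plasma levels.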

[3] = Maximum plasma concentration (Cmax) in dog at a dose of 1 mg/kg; type: ADME, organism-based, Canis lupus familiaris; parameters: dose 1 mg/kg; outline: as §1
[4] = species: Homo sapiens; experiment: Concentration required to double the activated partial thromboplastin time (aPPT) in human plasma; type: functional, cell-free
Outline: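 Anticoagulant assay in human plasma. The value is the concentration of inhibitor that doubles the activated partial thromboplastin time (2×aPTT).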

[5] = biological target: Prothrombin (Homo sapiens, UniProt P00734); experiment: Inhibitory activity against human thrombin
[6] = species: Homo sapiens; experiment: Human microsome stabilities are reported as the ratio of the % remaining after a 1 hr incubation versus the internal standard thrombin inhibitor; type: functional; parameters: unit not given here
[7] = Compound was tested for percent protein binding (PB) in human; type: ADME; details: read-out: PB (converted)
Outline: (§2)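 Plasma protein binding given as percent free drug, measured in dog plasma and in human plasma.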

[8] = Half life period after intravenous administration in dog; type: ADME, organism-based, Canis lupus familiaris; details: in vivo
Outline: (§3)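 Dog pharmacokinetics. Parameters are plasma clearance (mL/min/kg), volume of distribution (L/kg), iv half-life (h) and oral bioavailability F (%).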

[9] = Oral bioavailability in dog; type: ADME, organism-based, Canis lupus familiaris; details: in vivo; outline: as §3
[10] = Plasma clearance (pharmacokinetic parameter) in dog was determined; type: ADME, organism-based, Canis lupus familiaris; details: read-out: Clp; outline: as §3
[11] = Vd in dog; type: ADME, organism-based, Canis lupus familiaris; details: in vivo; outline: as §3
[12] = Compound was tested for percent protein binding (PB) in dog; type: ADME, organism-based, Canis lupus familiaris; details: read-out: PB (converted); outline: as §2
[13] = Maximum plasma concentration (Cmax) in dog at a dose of […] mg/kg; type: ADME, organism-based, Canis lupus familiaris

`Cc1ccccc1CNC(=O)Cn1c(Cl)cnc(NCC(F)(F)c2cccc[n+]2[O-])c1=O` gave a logP [1] of 1.74, a half-life [2] of 3.6 h and a Cmax [3] of 1760 nM. For the same molecule, the Concentration [4] was 0.77 µM.

`O=C(Cn1c(Cl)cnc(NCC(F)(F)c2ccccn2)c1=O)NCc1ccccc1F` showed a Ki [5] of 4.8 nM, a Cmax [3] of 17 nM and a Concentration [4] of 1.24 µM.

With `O=C(Cn1c(Cl)cnc(NCC(F)(F)c2cccc[n+]2[O-])c1=O)NCc1ccccc1` the logP [1] was 1.23, the Ki [5] was 7 nM and the Ratio [6] was 1.3. For the same molecule, the half-life [2] was 6.3 h, the Cmax [3] was 3200 nM and the Concentration [4] was 0.94 µM.

In the case of `O=C(Cn1c(Cl)cnc(NCC(F)(F)c2cccc[n+]2[O-])c1=O)NCc1ncccc1F`, the fraction unbound [7] is reported as 0.3, the logP [1] is reported as 0.19 and the Ki [5] is reported as 3.1 nM. For the same molecule, the half-life [8] was 2.9 h, the bioavailability [9] was 83% and the clearance [10] was 4.91 mL/min/kg. For the same molecule, the Vd [11] was 1.13 L/kg, the Ratio [6] was 6.5 and the half-life [2] was 2.5 h. For the same molecule, the Cmax [3] was 1780 nM, the fraction unbound [12] was 0.2 and the Concentration [4] was 0.54 µM.

With `O=C(Cn1c(Cl)cnc(NCC(F)(F)c2cccc[n+]2[O-])c1=O)NCc1cc(Cl)ccc1F` the logP [1] was “Not Active”, the Ki [5] was 0.16 nM and the Ratio [6] was 0. For the same molecule, the half-life [2] was 2.1 h, the Cmax [3] was 480 nM and the Concentration [4] was 0.31 µM.

In the case of `O=C(Cn1c(Cl)cnc(NCC(F)(F)c2cccc[n+]2[O-])c1=O)NCc1cc(Cl)ccc1Cl`, the logP [1] is reported as 2.61, the Ki [5] is reported as 0.087 nM and the Ratio [6] is reported as 1.04. The half-life [2] was 2.1 h, the Cmax [3] was 110 nM and the Concentration [4] was 0.39 µM.

`O=C(Cn1c(Cl)cnc(NCC(F)(F)c2cccc[n+]2[O-])c1=O)NCc1cccc(Br)c1` showed a logP [1] of 2.11, a Ki [5] of 0.19 nM and a Ratio [6] of 0.14. The half-life [2] was 3.6 h, the Cmax [3] was 1010 nM and the Concentration [4] was 0.28 µM.

For `O=C(Cn1c(Cl)cnc(NCC(F)(F)c2cccc[n+]2[O-])c1=O)NCc1c(F)cccc1F`, the logP [1] was 1.23, the Ki [5] was 0.85 nM and the Ratio [6] was 3.4. It also gave a half-life [2] of 6.2 h, a Cmax [3] of 210 nM and a Concentration [4] of 0.33 µM.

`O=C(Cn1c(Cl)cnc(NCC(F)(F)c2cccc[n+]2[O-])c1=O)NCc1ccccc1OC(F)(F)F` showed a logP [1] of 2.34, a Ki [5] of 2.4 nM and a Ratio [6] of 0. For the same molecule, the half-life [2] was 3 h, the Cmax [3] was 1670 nM and the Concentration [4] was 0.81 µM.

For `O=C(Cn1c(Cl)cnc(NCC(F)(F)c2cccc[n+]2[O-])c1=O)NCc1c(F)cccc1C(F)(F)F`, the logP [1] was 1.89, the Ki [5] was 1.3 nM and the Ratio [6] was 0. The half-life [2] was 2.4 h, the Concentration [4] was 0.88 µM and the Cmax ([13]; 0.7 mg/kg) was 70 nM.

With `COc1cccc(CNC(=O)Cn2c(Cl)cnc(NCC(F)(F)c3cccc[n+]3[O-])c2=O)c1` the logP [1] was 1.31, the Ki [5] was 1.2 nM and the Ratio [6] was 0.71. It also gave a half-life [2] of 2.8 h, a Cmax [3] of 1220 nM and a Concentration [4] of 0.43 µM.

In the case of `O=C(Cn1c(Cl)cnc(NCC(F)(F)c2cccc[n+]2[O-])c1=O)NCc1ncccc1Cl`, the fraction unbound [7] is reported as 0.59, the logP [1] is reported as 0.75 and the Ki [5] is reported as 2.9 nM. It also gave a half-life [8] of 6 h, a clearance [10] of 3.03 mL/min/kg and a Vd [11] of 1.17 L/kg. For the same molecule, the Ratio [6] was 1.3, the half-life [2] was 5.5 h and the fraction unbound [12] was 0.5. The Concentration [4] was 0.47 µM and the Cmax ([13]; 0.7 mg/kg) was 1090 nM.

`O=C(Cn1c(Cl)cnc(NCC(F)(F)c2cccc[n+]2[O-])c1=O)NCc1ccccc1OC(F)F` gave a logP [1] of 1.63, a Ki [5] of 3 nM and a Ratio [6] of 0. For the same molecule, the half-life [2] was 2.8 h, the Cmax [3] was 2030 nM and the Concentration [4] was 0.69 µM.

With `O=C(Cn1c(Cl)cnc(NCC(F)(F)c2cccc[n+]2[O-])c1=O)NCc1cc(F)ccc1F` the logP [1] was “Not Active”, the Ki [5] was 2.4 nM and the Ratio [6] was 0.05. For the same molecule, the half-life [2] was 3.9 h, the Cmax [3] was 2290 nM and the Concentration [4] was 0.43 µM.

Molecule `COc1ccccc1CNC(=O)Cn1c(Cl)cnc(NCC(F)(F)c2cccc[n+]2[O-])c1=O` has a logP [1] of 1.36, a Ki [5] of 3 nM and a Ratio [6] of 0.44. For the same molecule, the half-life [2] was 3.8 h, the Concentration [4] was 0.56 µM and the Cmax ([13]; 0.5 mg/kg) was 2480 nM.

— ChEMBL document CHEMBL1136692, “Pharmacokinetic optimization of 3-amino-6-chloropyrazinone acetamide thrombin inhibitors. Implementation of P3 pyridine N-oxides to deliver an orally bioavailable series containing P1 N-benzylamides” (Bioorg Med Chem Lett, 2003)
